Measured values from ChEMBL document CHEMBL1135127, “SAR and species/stereo-selective metabolism of the sorbitol dehydrogenase inhibitor, CP-470,711” (Bioorg Med Chem Lett, 2002).

Columns and labels:
[1] = target: T1, Sorbitol dehydrogenase (Homo sapiens, UniProt Q00796); assay: In vitro inhibition against human recombinant sorbitol dehydrogenase
T1 sequence (Q00796 whole entry): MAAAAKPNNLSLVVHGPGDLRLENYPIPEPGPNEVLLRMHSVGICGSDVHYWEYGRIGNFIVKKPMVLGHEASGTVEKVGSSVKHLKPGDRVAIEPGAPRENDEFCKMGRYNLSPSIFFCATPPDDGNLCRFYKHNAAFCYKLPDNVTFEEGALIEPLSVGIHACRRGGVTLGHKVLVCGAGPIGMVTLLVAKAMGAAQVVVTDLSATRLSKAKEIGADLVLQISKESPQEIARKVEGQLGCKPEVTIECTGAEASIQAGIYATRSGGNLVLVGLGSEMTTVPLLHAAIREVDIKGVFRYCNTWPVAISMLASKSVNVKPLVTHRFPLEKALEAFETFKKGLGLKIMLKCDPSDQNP

[2] = tested on: Rattus norvegicus; assay: In vivo reversal of sciatic nerve fructose accumulation in streptozotocin rat by chronic assay at 1 mg/kg (qd x 5); format: functional
How it was run: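 Reversal design in STZ rats: once-daily dosing began 5 days after STZ. Sciatic nerve fructose was measured and activity expressed as % normalization at 1 mg/kg.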

[3] = target: T2, Sorbitol dehydrogenase (Rattus norvegicus, UniProt P27867); assay: Inhibition of recombinant rat sorbitol dehydrogenase
T2 sequence (P27867 whole entry): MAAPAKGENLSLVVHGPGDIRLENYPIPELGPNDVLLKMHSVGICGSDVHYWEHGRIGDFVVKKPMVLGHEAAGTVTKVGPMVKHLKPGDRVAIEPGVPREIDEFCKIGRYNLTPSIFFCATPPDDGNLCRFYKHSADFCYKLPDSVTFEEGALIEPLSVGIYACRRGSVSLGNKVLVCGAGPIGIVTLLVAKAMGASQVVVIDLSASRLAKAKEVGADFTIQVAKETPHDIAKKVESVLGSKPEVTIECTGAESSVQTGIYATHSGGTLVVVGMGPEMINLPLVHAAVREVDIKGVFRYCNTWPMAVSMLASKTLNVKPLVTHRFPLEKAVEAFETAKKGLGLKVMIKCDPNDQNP

[4] = tested on: Rattus norvegicus; assay: In vivo prevention of sciatic nerve fructose accumulation in streptozotocin diabetic rat by acute assay (tid x 4); format: functional
How it was run: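 Streptozotocin-diabetic rats dosed three times daily, starting 4 h after STZ, to prevent sciatic nerve fructose accumulation. Activity is reported as ED90 in mg/kg/d.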

[5] = target: T1, Sorbitol dehydrogenase; assay: In vitro inhibition against human recombinant Sorbitol dehydrogenase
[6] = target: T2, Sorbitol dehydrogenase; assay: Inhibition of recombinant rat Sorbitol dehydrogenase

SMILES	IC50 [1]	Reversal [2]	IC50 [3]	ED90 [4]	IC50 [5]	IC50 [6]
CC(=O)c1nccc(N2C[C@@H](C)N(c3ccnc(C(C)=O)n3)[C@@H](C)C2)n1	212 nM	92%	227 nM	0.9 mg/kg/day	–	–
C[C@H](O)c1nccc(N2C[C@@H](C)N(c3ccnc([C@H](C)O)n3)[C@@H](C)C2)n1	–	84%	–	0.7 mg/kg/day	831 nM	640 nM
CC(=O)c1nccc(N2C[C@@H](C)N(c3ccnc([C@@H](C)O)n3)[C@@H](C)C2)n1	19 nM	94%	18 nM	0.2 mg/kg/day	–	–
C[C@H](O)c1nccc(N2C[C@@H](C)N(c3ccnc([C@@H](C)O)n3)[C@@H](C)C2)n1	33 nM	81%	29 nM	0.4 mg/kg/day	–	–
CC(=O)c1nccc(N2[C@H](C)CN(c3ccnc([C@@H](C)O)n3)C[C@@H]2C)n1	6 nM	77%	5 nM	0.5 mg/kg/day	–	–
C[C@H](O)c1nccc(N2[C@H](C)CN(c3ccnc([C@@H](C)O)n3)C[C@@H]2C)n1	–	81%	–	0.8 mg/kg/day	19 nM	27 nM
CC(O)c1nccc(N2C[C@@H](C)N(c3ccnc(C(C)O)n3)[C@@H](C)C2)n1 (some centres not stated)	–	92%	–	0.6 mg/kg/day	28 nM	8 nM
C[C@@H]1CN(c2ccnc([C@@H](C)O)n2)C[C@H](C)N1c1ccnc([C@@H](C)O)n1	10 nM	90%	17 nM	0.2 mg/kg/day	–	–
